Data on four compounds can be found in ChEMBL document CHEMBL1126136, “Stereoselective LSD-like activity in d-lysergic acid amides of (R)- and (S)-2-aminobutane” (J Med Chem, 1992).

Experiment [1] deals with Rattus norvegicus. The experiment is described as follows: Percentage of animals selecting drug lever at a dose 139 nmol/kg. It is filed as functional. The essentials: (§1)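 Two-lever drug discrimination in rats trained to tell ip LSD tartrate (0.08 mg/kg, 186 nmol/kg, 30 min pretreatment) from saline, FR50 food schedule. Test drugs were given ip in saline. Test sessions ran under extinction and ended at 50 presses on one lever. Read-out was the percentage of rats selecting the drug lever at each dose; an 85% accuracy criterion applied.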

Experiment [2] concerns Rattus norvegicus. Briefly: Percentage of animals selecting drug lever at a dose 93 nmol/kg. It is filed as functional. The essentials:
as §1

Experiment [3] deals with Rattus norvegicus. Briefly: Percentage of animals selecting drug lever at a dose 163 nmol/kg. It is filed as functional. A digest of the protocol: as §1
Experiment [4] has as its system Rattus norvegicus. Briefly: Percentage of animals selecting drug lever at a dose 301 nmol/kg. It is filed as functional. The essentials: as §1
In experiment [5] the test system is Rattus norvegicus. The experiment is described as follows: Percentage of animals selecting drug lever at a dose 279 nmol/kg. In kind it is functional. A digest of the protocol: as §1
Experiment [6] concerns Rattus norvegicus. The experiment is described as follows: Percentage of animals selecting drug lever at a dose 186 nmol/kg. In kind it is functional. The essentials:
as §1

Experiment [7] has as its system Rattus norvegicus. Briefly: Percentage of animals selecting drug lever at a dose 47nmol/kg. It is filed as functional. A digest of the protocol: as §1
Experiment [8] is filed under the species Rattus norvegicus. The experiment is described as follows: Potency of compound in 1-trained rats measured as ED50 relative to LSD. It is filed as functional.
The species entered for experiment [9] is Rattus norvegicus. Briefly: Potency of compound in 1-trained rats. In kind it is functional.
Experiment [10] relates to Rattus norvegicus. The experiment is described as follows: Percentage of animals selecting drug lever at a dose 12 nmol/kg. It is filed as functional. The essentials: as §1
The subject of experiment [11] is Rattus norvegicus. Briefly: Percentage of animals selecting drug lever at a dose 23 nmol/kg. In kind it is functional. The essentials:
as §1

In experiment [12] the target is T1, 5-hydroxytryptamine receptor 1A (Rattus norvegicus, UniProt P19327).
T1 sequence (P19327 whole entry): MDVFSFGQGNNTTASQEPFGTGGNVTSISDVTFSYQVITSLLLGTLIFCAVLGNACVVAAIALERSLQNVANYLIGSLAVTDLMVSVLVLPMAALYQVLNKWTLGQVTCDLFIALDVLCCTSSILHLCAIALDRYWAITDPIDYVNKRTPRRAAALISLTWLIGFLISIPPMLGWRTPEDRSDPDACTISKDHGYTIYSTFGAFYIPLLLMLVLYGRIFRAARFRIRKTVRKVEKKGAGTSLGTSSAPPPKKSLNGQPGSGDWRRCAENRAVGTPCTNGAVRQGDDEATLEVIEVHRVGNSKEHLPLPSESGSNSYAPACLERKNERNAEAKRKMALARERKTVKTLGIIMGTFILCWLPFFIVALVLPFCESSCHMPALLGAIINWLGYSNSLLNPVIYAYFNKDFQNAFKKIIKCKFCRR
Briefly: Affinity in displacing [3H]8-OH-DPAT from rat hippocampal 5-HT1A receptor. In kind it is tissue-based, Hippocampus. The essentials:
(§2)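 Male Sprague-Dawley rat hippocampal homogenate (pooled from 10–20 rats, sucrose-washed, preincubated twice at 37 °C). Membranes at 200–400 µg protein in 50 mM Tris HCl pH 7.4 with 0.5 mM EDTA, 0.1% ascorbate and 10 µM pargyline. Displacement of 1.0 nM [3H]-8-OH-DPAT, 10 min at 37 °C, then filtered. Nonspecific binding defined with 10 µM serotonin. Triplicates; 3–4 experiments.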

For experiment [13], the target named is T2, Serotonin receptor 2a and 2b (5HT2A and 5HT2B) (Rattus norvegicus, UniProt P30994+P14842). The experiment is described as follows: Affinity in displacing [125I](R)-DOI from rat cortical homogenate 5-HT2 receptor. The essentials: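 Male Sprague-Dawley rat frontal cortex homogenate (pooled from 10–20 rats, sucrose-washed, preincubated twice at 37 °C). Membranes at 200–400 µg protein in 50 mM Tris HCl pH 7.4 with 0.5 mM EDTA, 0.1% ascorbate, 10 µM pargyline and 10 mM MgCl2. Triplicates; Ki from 3–4 experiments.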

Experiment [14] has as its system Rattus norvegicus. The experiment is described as follows: Percentage of animals selecting drug lever at a dose 372 nmol/kg. It is filed as functional. A digest of the protocol: as §1
Experiment [15] deals with Rattus norvegicus. Briefly: Percentage of animals selecting drug lever at a dose 465 nmol/kg. In kind it is functional. A digest of the protocol:
as §1

For experiment [16], the target named is T2, Serotonin receptor 2a and 2b (5HT2A and 5HT2B). The experiment is described as follows: Affinity in displacing [125I](R)-DOI from rat cortical homogenate 5-hydroxytryptamine 2 receptor. A digest of the protocol: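 Male Sprague-Dawley rat frontal cortex homogenate (pooled from 10–20 rats, sucrose-washed, preincubated twice at 37 °C). Membranes at 200–400 µg protein in 50 mM Tris HCl pH 7.4 with 0.5 mM EDTA, 0.1% ascorbate, 10 µM pargyline and 10 mM MgCl2. Displacement of 0.25 nM [125I]-(R)-DOI, 15 min at 37 °C, then filtered and gamma-counted. Triplicates; Ki from 3–4 experiments.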

The target in experiment [17] is T1, 5-hydroxytryptamine receptor 1A. Briefly: Affinity in displacing [3H]8-OH-DPAT from rat hippocampal 5-hydroxytryptamine 1A receptor. In kind it is tissue-based, Hippocampus. The essentials:
as §2

The test system of experiment [18] is Rattus norvegicus. The experiment is described as follows: Percentage of animals selecting drug lever at a dose 290 nmol/kg. It is filed as functional. A digest of the protocol: as §1
In experiment [19] the test system is Rattus norvegicus. The experiment is described as follows: Percentage of animals selecting drug lever at a dose 6 nmol/kg. In kind it is functional. A digest of the protocol: as §1

The term ED50 denotes the midpoint of the dose-response relation. Low values mean an effect at a small dose, high ones a need for a large dose. With `CN1C[C@H](C(=O)N2CCCC2)C=C2c3cccc4[nH]cc(c34)C[C@H]21`, the SDL with Rattus norvegicus [1] was found to be 27%; with Rattus norvegicus [2] it was 22%; with Rattus norvegicus [3], 40%; in the experiment with Rattus norvegicus [4], 82%; in the experiment with Rattus norvegicus [5] it was 67%; in the experiment on Rattus norvegicus [6], 60%. Further, the SDL in the experiment on Rattus norvegicus [7] stood at 22%. For the same compound, the Relative potency in the experiment filed under Rattus norvegicus [8] is 0.16. In addition, in the experiment filed under Rattus norvegicus [9], the ED50 is 0.168 µmol/kg.

As usually defined, the Ki is a measure of affinity in units of concentration, obtained from inhibition or displacement. Read a low Ki as a stronger hold on the target. In the case of `CC[C@@H](C)NC(=O)[C@@H]1C=C2c3cccc4[nH]cc(c34)C[C@H]2N(C)C1`, the SDL in the experiment with Rattus norvegicus [10] is 13%; in the experiment on Rattus norvegicus [11], 50%; in the experiment on Rattus norvegicus [2], 75%; in the experiment on Rattus norvegicus [6] it was 88%; in the experiment with Rattus norvegicus [7] it was 75%. Besides, the Ki in experiment [12] amounted to 2.01 nM; in experiment [13], 2.63 nM. In addition, the Relative potency in the experiment listed under Rattus norvegicus [8] is listed as 0.82. In addition, the ED50 in the experiment filed under Rattus norvegicus [9] worked out at 0.033 µmol/kg.

Regarding `CC[C@H](C)NC(=O)[C@@H]1C=C2c3cccc4[nH]cc(c34)C[C@H]2N(C)C1`, the SDL in the experiment on Rattus norvegicus [14] worked out at 75%; in the experiment with Rattus norvegicus [2], 50%; in the experiment with Rattus norvegicus [6], 75%; in the experiment on Rattus norvegicus [15] it was 100%; in the experiment on Rattus norvegicus [7], 13%; with Rattus norvegicus [18], 67%. For the same compound, the Ki turned out to be 7.76 nM in experiment [16] and 4.61 nM in experiment [17]. Moreover, in the experiment listed under Rattus norvegicus [8], the Relative potency was 0.22. In addition, the ED50 in the experiment filed under Rattus norvegicus [9] was 0.124 µmol/kg.

`CCN(CC)C(=O)[C@@H]1C=C2c3cccc4[nH]cc(c34)C[C@H]2N(C)C1` [LYSERGIDE]: the SDL is 0% in the experiment on Rattus norvegicus [19], 36% in the experiment with Rattus norvegicus [11], 100% with Rattus norvegicus [2] and 78% with Rattus norvegicus [7]. In experiment [12], the Ki turned out to be 5.05 nM. The compound further returned an ED50 in the experiment listed under Rattus norvegicus [9] of 0.0275 µmol/kg.
